Source: PubChem
Sampled rows, rich in hits. Any-hit rate of the full collection: about 1.6%.
SUMO HTRF inh = inhibitors of in vitro SUMOylation cascade, primary screen, biochemical, HTRF, uHTS; SUMO-conjugating enzyme UBC9 (Homo sapiens), P63279; HTRF SUMOylation assay, SAE1/SAE2 + UBC9; inhibition, % at 35 µM; 290,000 tested, 0.36% active; in the data active = inhibition above about 50%, passing the limit was not always enough
Target sequence (P63279 whole entry, looked up): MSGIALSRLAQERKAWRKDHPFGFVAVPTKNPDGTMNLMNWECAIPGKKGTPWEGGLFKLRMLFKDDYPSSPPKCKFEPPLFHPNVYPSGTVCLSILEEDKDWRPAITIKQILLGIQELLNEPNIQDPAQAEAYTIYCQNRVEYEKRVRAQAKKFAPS
GASC-1 inh = inhibitors of GASC-1 histone demethylase, primary screen, biochemical, fluorescence, DELFIA europium; Lysine-specific demethylase 4C (Homo sapiens), Q9H3R0; GST-JMJD2C(1-420) H3K9me3 demethylation; inhibition, % at 2.35 µM; 330,000 tested, 0.069% active;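 active = more than half of a compound's replicate wells show inhibition beyond 50%, single wells judged on their own value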;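 also: signal counts dimethyl H3K9 product captured on neutravidin plate; 0% = median of DMSO wells and 100% = 0.3 times that DMSO median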
GSTO1 counter = inhibitors of recombinant GSTO1, primary screen, counter-screen for RBBP9 inhibitor project, biochemical, fluorescence polarization. Glutathione S-transferase omega-1 (Homo sapiens), P78417. activity-based probe fluorescence polarization. inhibition, % at 5.96 µM. 300,000 tested, 1.1% active. AID 1974, 2009;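 active = inhibition above the campaign mean inhibition plus 3 SD, cut at about 35% in these data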;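 also: 0% = GSTO1-1 with DMSO and 100% = wells lacking GSTO1-1 enzyme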
Target sequence (P78417 whole entry, looked up): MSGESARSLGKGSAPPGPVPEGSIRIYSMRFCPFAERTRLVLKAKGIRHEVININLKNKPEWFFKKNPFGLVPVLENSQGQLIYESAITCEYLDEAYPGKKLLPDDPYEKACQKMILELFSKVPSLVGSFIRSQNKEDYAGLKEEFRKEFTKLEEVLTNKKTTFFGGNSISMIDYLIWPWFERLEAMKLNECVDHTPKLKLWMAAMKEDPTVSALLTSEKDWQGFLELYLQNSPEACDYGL
TDP2 absorb = human TDP2 enzyme inhibitors, primary screen, biochemical, epi absorbance, recombinant enzyme; Tyrosyl-DNA phosphodiesterase 2 (Homo sapiens), O95551; T5PNP hydrolysis, p-nitrophenol absorbance 415 nm; inhibition, % at 12.8 µM; 370,000 tested, 0.34% active; AID 720702, 2013;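 active = inhibition above the mean of all tested compounds plus 3 SD, set per campaign, cut at about 25% in these data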;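 also: 0% = DMSO with enzyme and 100% = buffer with substrate but no TDP2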
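System – recombinant human TDP2 · Amount – 120 nM TDP2 per well · Buffer or medium – Mg2+-containing Tris-HCl buffer, pH 7.5 · Reagent – T5PNP substrate, 5 mM · Dosing – 12.8 µM single point, 1% DMSO · Incubation – 2 h at 37 °C · Measured by – epi absorbance · Read-out basis – percent inhibition · Benchmarks – high control without enzyme, low control DMSO plus TDP2 · Repeats – singlicate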
Apaf1 inhib = inhibitors of human Apaf-1 apoptosome, primary screen, biochemical, DEVD-Rh110 fluorescence, uHTS | reconstituted apoptosome caspase-3 activity | inhibition, % at 20 µM | 330,000 tested, 0.71% active | AID 489030, 2010; active = inhibition of at least 40% at 20 µM;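 also: plate controls were DMSO wells for no effect and DEVD-CHO caspase inhibitor wells for full effect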
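System: reconstituted apoptosome with Apaf-1, cytochrome c, caspase-9, procaspase-3, dATP; Signal: Rh110 fluorescence intensity; Schedule: 30 min compound preincubation, 50 min activation, room temperature; Reagent: cytochrome c trigger plus (Z-DEVD)2-Rh110 caspase-3 substrate.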
PAD4 inh = human PAD4 inhibitors, primary screen, biochemical, fluorescence polarization, 1536-well format; Protein-arginine deiminase type-4 (Homo sapiens), Q9UM07; recombinant PAD4, RCA probe fluorescence polarization; inhibition, % at 6.36 µM; 330,000 tested, 0.41% active; AID 485272, 2010;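 active = percent inhibition above a cutoff equal to the mean of all tested compounds plus 3 SD, cut at about 15% in these data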;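 also: 0% = PAD4 with RCA probe and DMSO and 100% = probe without PAD4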
TDP2 confirm = human TDP2 enzyme inhibitors, retest, confirmation, biochemical, epi absorbance, recombinant enzyme | shares compounds with TDP2 absorb | absorbance read-out | inhibition, % at 12.8 µM | 1,100 tested, 22% active; in the data active = inhibition above about 25%;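 also: 0% = vehicle with enzyme and 100% = no enzyme buffer only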
Starred values were filed as active, the others as inactive; x = no result shown.

SMILES | SUMO HTRF inh | GASC-1 inh | GSTO1 counter | TDP2 absorb | Apaf1 inhib | PAD4 inh | TDP2 confirm
CCN(CC)CCNC(=O)c1c(O)c2cc(OC)c(OC)cc2[nH]c1=O | 12 | -1 | 13 | 25* | -1 | -2 | 5
O=C1c2nccnc2C(=O)N1c1ccc(C(F)(F)F)cc1 | -8 | 15 | -7 | 28* | 11 | 1 | 1
CC(=O)Nc1ccc(NCN2C(=O)C3C4CCC(C4)C3C2=O)cc1 (stereo not drawn) | 16 | -4 | 6 | 32* | 0 | 1 | 8
COC(=O)[C@H](CC(C)C)N1Cc2nnn(CC3CCCCC3)c2-c2ccccc2S1(=O)=O | x | x | x | 0 | x | x | x
Cc1ccc(-n2nc(C)c(C(=O)O)n2)c(C)c1 | -10 | 14 | 1 | -8 | -2 | -1 | x
CCN1CCN(CC(O)COC(c2ccccc2)c2ccccc2C)CC1 (stereo not drawn) | 27 | 9 | 2 | 27* | 5 | -6 | 19
Cc1cccc(OCC(=O)N=Nc2c(O)[nH]c3ccc([N+](=O)[O-])cc23)c1 | 14 | 5 | 20 | -12 | -7 | -3 | x
S=C(N/N=C/c1ccc2c(c1)OCO2)NC1CC2CCC1C2 (stereo not drawn) | -31 | 7 | -15 | 26* | 3 | -1 | 7
CCOC(=O)C1CCCN(C(=O)c2cc3c(=O)n(C)c4ccccc4c3n2C)C1 (stereo not drawn) | -6 | 0 | 7 | 41* | -2 | -4 | 12
C[C@H]1[C@@H](OC(=O)Nc2ccccc2Cl)CC[C@@]23CCCN2C(=O)CCC[C@@H]13 | x | x | x | -1 | x | x | x
O=C(C1=C(O)C(=O)N(CC2CCCO2)C1c1cccc(O)c1)c1ccco1 (stereo not drawn) | 11 | 4 | 1 | 27* | 1 | -5 | 10
O=C(c1ccccc1)N1CC[C@H]2[C@H](CCCN2Cc2cc(F)cc(F)c2)C1 | x | x | x | -3 | x | x | x
COc1ccc(/C=C2\CC3(OC(=O)c4ccc(F)cc4)CCCN2C3)cc1 (stereo not drawn) | x | x | x | 3 | x | x | x
CC(C)N=C(N)N=C(N)Nc1ccc(Cl)cc1 | x | x | 2 | 8 | 13 | 2 | x
CN(C)S(=O)(=O)c1cccc(C(=O)N/N=C\c2ccnc3ccccc23)c1 | x | x | x | -9 | x | x | x
CCOc1cc(/C=C\c2nc(O)c([N+](=O)[O-])c(=O)[nH]2)ccc1OC(C)C | 13 | 5 | -5 | 25* | 8 | 0 | 2
O=C(NCC(=O)N1CCN(C(=O)c2ccco2)CC1)c1ccc(Br)cc1 | -1 | 13 | 5 | 25* | 0 | 2 | -4
O=C(NCCCc1ccccc1)OC1CCC12CCC(c1ccccc1)CC2 (stereo not drawn) | x | x | x | -8 | x | x | x
CC(=O)Nc1ccc(C2=NN(C)C(=NCc3ccccc3)SC2)cc1 | -10 | 39 | -1 | 29* | -13 | 2 | 5
CCN(C(=O)COC(=O)c1[nH]c(=O)[nH]c(=O)c1N)c1ccccc1 | 12 | 1 | 8 | 30* | -2 | -6 | 0
COc1ccccc1C=NN=C(NN=Cc1ccccc1OC)NN=Cc1ccccc1OC | x | x | x | 59* | x | x | -5
Cc1ccc(NC(=O)CCSc2nnc(C)o2)cc1 | 16 | -4 | 0 | 28* | -15 | 0 | 6
CC(=O)Nc1nc2cc([N+](=O)[O-])ccc2s1 | x | 0 | x | 35* | -9 | 0 | 4
Cc1[nH][nH]c(=O)c1C(c1c(C)[nH][nH]c1=O)c1cn(C)c2ccccc12 | 97 | x | x | 49* | x | x | 21
CCOC(=O)[C@]12CCCC=C1N(Cc1ccc(OC)cc1)C(=O)[C@@H]2CC(=O)NCCC(C)C | x | x | x | 9 | x | x | x
SMILES | SUMO HTRF inh | GASC-1 inh | GSTO1 counter | TDP2 absorb | Apaf1 inhib | PAD4 inh | TDP2 confirm
Cc1ccc(C)c(NC(=O)c2cnccn2)c1 | -11 | 1 | -2 | 29* | -2 | 1 | -1
O=C(Nc1cccc(Cl)c1)c1ccccc1 | x | 4 | -1 | 5 | 11 | 1 | x
Cn1ccc2c(N3c4ccccc4CCc4ccccc43)cc3c(c21)C1CCC3O1 (stereo not drawn) | x | x | x | 28* | x | x | 3
COCc1cc(C)nc(N2CCCCC2)c1C#N | -7 | 1 | -1 | -2 | -1 | -4 | x
C[C@H](CO)N1C[C@H](C)[C@@H](CN(C)Cc2ccccc2)Oc2c(NC(=O)Cc3ccccc3)cccc2C1=O | x | x | x | -7 | 22 | 0 | x
Cc1ccc2[nH]c3c(c2c1)CCCC3C(N)=O (stereo not drawn) | 2 | 1 | -4 | -7 | 9 | -5 | x
COc1ccc(-c2csc3ncnc(N4CCN(S(=O)(=O)c5cccc(C(F)(F)F)c5)CC4)c23)cc1 | x | -7 | -4 | 25* | 21 | 1 | 1
C=CCNc1nc(C(=O)OCC(=O)c2ccc(Cl)cc2)cs1 | x | -5 | 5 | 25* | 21 | -12 | -6
Cc1nc2ccc(S(=O)(=O)NCC(=O)N(C)Cc3ccccc3Cl)cc2s1 | x | x | x | 5 | x | x | x
Cc1cc(NC(=O)CSc2nccn2C)n(-c2ccccc2)n1 | -4 | -6 | -12 | 26* | 0 | 0 | 1
O=C(/C=C/c1cccc([N+](=O)[O-])c1)NCCN1C(=O)S/C(=C\c2cccnc2)C1=O | 19 | -16 | 3 | 25* | -14 | -1 | -3
COc1ccc(C(=O)Nc2ccc(NC(=O)c3ccco3)cc2)cc1 | 21 | 7 | -4 | 3 | 0 | -5 | x
CC(=O)Nc1ccc(/C=C2\CCc3ccccc3C2=O)cc1 | 10 | -9 | -11 | 26* | 7 | -2 | -9
O=C(OCc1cn(Cc2c(F)cccc2F)nn1)N1CCCC1 | x | x | x | 8 | x | x | x
Cc1ccccc1CS(=O)(=O)Cc1ccc(C(=O)Nc2c(C)cccc2C)o1 | x | x | x | 6 | x | x | x
